The text below walks through data of ChEMBL document CHEMBL4342521 (J Med Chem, 2020).

Assay [1] addresses T1, Protein deacetylase HDAC6 (Homo sapiens, UniProt Q9UBN7).
T1 sequence (Q9UBN7 whole entry): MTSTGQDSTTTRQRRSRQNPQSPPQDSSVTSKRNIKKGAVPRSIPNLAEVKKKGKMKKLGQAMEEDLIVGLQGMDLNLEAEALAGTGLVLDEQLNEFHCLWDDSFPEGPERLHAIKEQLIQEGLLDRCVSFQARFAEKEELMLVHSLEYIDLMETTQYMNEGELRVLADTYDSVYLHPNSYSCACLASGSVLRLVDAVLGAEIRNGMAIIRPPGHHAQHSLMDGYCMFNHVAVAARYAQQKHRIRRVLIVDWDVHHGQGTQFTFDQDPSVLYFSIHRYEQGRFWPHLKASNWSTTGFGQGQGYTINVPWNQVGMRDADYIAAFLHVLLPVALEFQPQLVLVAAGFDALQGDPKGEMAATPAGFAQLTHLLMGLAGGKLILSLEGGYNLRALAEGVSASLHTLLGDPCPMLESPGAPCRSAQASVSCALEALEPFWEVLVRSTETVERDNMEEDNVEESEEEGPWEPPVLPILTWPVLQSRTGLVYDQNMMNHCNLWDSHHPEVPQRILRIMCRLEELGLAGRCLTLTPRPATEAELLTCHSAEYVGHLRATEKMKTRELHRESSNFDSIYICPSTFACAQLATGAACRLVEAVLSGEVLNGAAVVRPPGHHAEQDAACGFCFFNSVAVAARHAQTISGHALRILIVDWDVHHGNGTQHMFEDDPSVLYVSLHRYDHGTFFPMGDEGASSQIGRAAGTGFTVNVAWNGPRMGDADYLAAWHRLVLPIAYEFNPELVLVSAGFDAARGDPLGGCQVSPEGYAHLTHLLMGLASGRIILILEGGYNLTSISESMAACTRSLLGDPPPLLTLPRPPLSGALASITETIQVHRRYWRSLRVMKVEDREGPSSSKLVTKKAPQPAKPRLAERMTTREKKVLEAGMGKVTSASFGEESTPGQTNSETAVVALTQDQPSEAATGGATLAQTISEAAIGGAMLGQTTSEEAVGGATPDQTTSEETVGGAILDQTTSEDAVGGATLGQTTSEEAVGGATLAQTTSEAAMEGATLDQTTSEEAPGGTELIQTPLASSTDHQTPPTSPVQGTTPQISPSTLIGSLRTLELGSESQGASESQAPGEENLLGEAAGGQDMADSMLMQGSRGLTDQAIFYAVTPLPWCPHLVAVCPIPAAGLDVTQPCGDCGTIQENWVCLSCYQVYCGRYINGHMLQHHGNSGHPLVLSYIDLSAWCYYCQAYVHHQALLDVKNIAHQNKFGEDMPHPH
Briefly: Inhibition of recombinant HDAC6 (unknown origin) using Boc-Lys(acetyl)-AMC as substrate preincubated for 1 hr followed by substrate addition and measured after 2 hrs by fluorescence based micro plate reader analysis.

Assay [2] concerns MV4-11. Briefly: Inhibition of MDM2 degradation in human MV4-11 cells harboring wild type p53/FLT3-ITD mutant at 100 nM after 12 hrs in presence of MDM2 inhibitor RG7388 by Western blot analysis relative to control. In kind it is functional. The conditions noted are these: MV4-11, 12 h. The method in brief: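 Cells (1,500,000 per well) grown 12 h, then drug-treated as specified. Lysed in RIPA buffer, sonicated, centrifuged, protein normalized by BCA. Run on 4–12% Bis-Tris gels in MES, transferred, probed overnight at 4 °C with primary antibodies at 1/1000. Actin served as reference for LC3-II quantitation.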
In general terms: A western blot detects proteins with antibodies after separation by electrophoresis.

Usually IC50 stands for the concentration that inhibits the measured activity by half. Usually inhibition stands for the change of the read-out against control, counted positive when it falls. For `CCCNNC(=O)/C=C/c1ccc(CNCCc2c(C)[nH]c3ccccc23)cc1.O=C(O)C(F)(F)F`, in assay [1], the IC50 is more than 50 µM. The inhibition at 0.1 µM in assay [2] worked out at 100%.
